Assay results taken from ChEMBL document CHEMBL5653631, “A Potent and Selective ULK1 Inhibitor Suppresses Autophagy and Sensitizes Cancer Cells to Nutrient Stress” (iScience, 2018).
Activity calls are given as the source filed them. No cut-off for these calls is given here.

Experiments:
U2OS [1] = assay: Inhibition of autophagy in human U2OS cells assessed as BafA1-induced LC3B-II accumulation by measuring fold change at 100 nM […] by immunoblotting analysis; format: functional; settings: time 4 hrs
U2OS [2] = assay: Inhibition of autophagy in human U2OS cells assessed as ATG12-positive puncta formation at 100 nM incubated for 2.5 hrs by Fluorescent microscopy based analysis; format: functional, cell-based
Method in brief: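 U2OS cells treated 2.5 hr with vehicle or 100 nM AZD8055, with or without 5 μM inhibitor; fixed and immunostained for endogenous ATG12; ATG12-positive puncta (phagophores) assessed by fluorescence microscopy.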

U2OS [3] = assay: Inhibition of autophagy in human U2OS cells expressing […] assessed as DFCP1-positive puncta formation by measuring fold change at 100 nM incubated for 2.5 hrs by Fluorescent microscopy based analysis; format: functional
Method in brief: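 U2OS cells stably expressing EGFP-DFCP1 (omegasome marker) were treated 2.5 hr with vehicle or 100 nM AZD8055 (mTOR inhibitor used to induce autophagy), with or without 5 μM inhibitor, and imaged live by fluorescence microscopy. DFCP1-positive objects per cell were counted in 20–25 cells per condition and reported as mean ± SEM, with two-tailed unpaired t test.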

U2OS [4] = assay: Inhibition of autophagy in human U2OS cells expressing […] at 100 nM incubated for 2.5 hrs by Fluorescent microscopy based analysis; format: functional, cell-based
Method in brief: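 U2OS cells stably expressing EGFP-DFCP1 treated 2.5 hr with vehicle or 100 nM AZD8055, with or without 5 μM inhibitor; imaged live by fluorescence microscopy; DFCP1-positive objects per cell counted in 20–25 cells per condition; mean ± SEM, two-tailed unpaired t test.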

COc1ccc(-c2ccc3c(N4CCOC[C@@H]4C)nc(N4CCOC[C@@H]4C)nc3n2)cc1CO [AZD-8055]
fold change (FC) (U2OS [1]): 2 | inhibition (U2OS [2]): Active | fold change (FC) (U2OS [3]): 3 | inhibition (U2OS [4]): Active
